According to ChEMBL document CHEMBL3124806, “Imidazopyridine-fused [1,3]-diazepinones: synthesis and antiproliferative activity” (Eur J Med Chem, 2014):

Columns and labels:
Assay type in all cases: functional
[1] = Cytotoxicity against human UACC257 cells assessed as cell growth at 10 uM after 48 hrs by SRB assay relative to untreated control; details: UACC-257, 48 h, read-out: Activity
Method in brief: (§1)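 NCI-60 single-dose screen. Compounds were added to the cultures at 10 μM and incubated for 48 h. The end point was sulforhodamine B protein staining read spectrophotometrically. Growth is reported as percent of untreated control cells.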

[2] = test system: RXF 393; assay: Cytotoxicity against human RXF393 cells assessed as cell growth at 10 uM after 48 hrs by SRB assay relative to untreated control; details: RXF 393, 48 h, read-out: Activity
Method in brief: (§2)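 NCI-60 one-dose screen: each agent added at 10 µM, cultures incubated 48 h. Endpoint by sulforhodamine B protein-binding dye read spectrophotometrically; growth expressed as percent of untreated control cells.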

[3] = test system: BT-549; assay: Cytotoxicity against human BT549 cells assessed as cell growth at 10 uM after 48 hrs by SRB assay relative to untreated control; details: BT-549, 48 h, read-out: Activity
Method in brief: (§3)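 NCI-60 panel screen at a single concentration of 10 μM with 48 h incubation. Cell density measured by sulforhodamine B protein-binding dye and read spectrophotometrically. Growth expressed as percent of untreated control cells.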

[4] = test system: U-251; assay: Cytotoxicity against human U251 cells assessed as cell growth at 10 uM after 48 hrs by SRB assay relative to untreated control; details: U-251, 48 h, read-out: Activity; method in brief: as §1
[5] = test system: MOLT-4; assay: Cytotoxicity against human MOLT4 cells assessed as cell growth at 10 uM after 48 hrs by SRB assay relative to untreated control; details: MOLT-4, 48 h, read-out: Activity; method in brief: as §2
[6] = test system: SNB-19; assay: Cytotoxicity against human SNB19 cells assessed as cell growth at 10 uM after 48 hrs by SRB assay relative to untreated control; details: SNB-19, 48 h, read-out: Activity; method in brief: as §1
[7] = test system: SR; assay: Cytotoxicity against human SR cells assessed as cell growth at 10 uM after 48 hrs by SRB assay relative to untreated control; details: read-out: Activity; method in brief: as §1
[8] = test system: CAKI-1; assay: Cytotoxicity against human Caki1 cells assessed as cell growth at 10 uM after 48 hrs by SRB assay relative to untreated control; details: CAKI-1, 48 h, read-out: Activity; method in brief: as §3
[9] = test system: KM12; assay: Cytotoxicity against human KM12 cells assessed as cell growth at 10 uM after 48 hrs by SRB assay relative to untreated control; details: KM12, 48 h, read-out: Activity; method in brief: as §3
[10] = test system: SNB-75; assay: Cytotoxicity against human SNB75 cells assessed as cell growth at 10 uM after 48 hrs by SRB assay relative to untreated control; details: SNB-75, 48 h, read-out: Activity; method in brief: as §1
[11] = test system: HCT-15; assay: Cytotoxicity against human HCT15 cells assessed as cell growth at 10 uM after 48 hrs by SRB assay relative to untreated control; details: HCT-15, 48 h, read-out: Activity; method in brief: as §3
[12] = test system: OVCAR-3; assay: Cytotoxicity against human OVCAR3 cells assessed as cell growth at 10 uM after 48 hrs by SRB assay relative to untreated control; details: OVCAR-3, 48 h, read-out: Activity; method in brief: as §2
[13] = test system: UACC-62; assay: Cytotoxicity against human UACC62 cells assessed as cell growth at 10 uM after 48 hrs by SRB assay relative to untreated control; details: UACC-62, 48 h, read-out: Activity; method in brief: as §1
[14] = test system: LOX IMVI; assay: Cytotoxicity against human LOXIMVI cells assessed as cell growth at 10 uM after 48 hrs by SRB assay relative to untreated control; details: read-out: Activity; method in brief: as §3
[15] = test system: NCI-H322M; assay: Cytotoxicity against human NCI-H322M cells assessed as cell growth at 10 uM after 48 hrs by SRB assay relative to untreated control; details: read-out: Activity; method in brief: as §2
[16] = test system: MDA-MB-468; assay: Cytotoxicity against human MDA-MB-468 cells assessed as cell growth at 10 uM after 48 hrs by SRB assay relative to untreated control; details: MDA-MB-468, 48 h, read-out: Activity; method in brief: as §2
[17] = test system: HT-29; assay: Cytotoxicity against human HT-29 cells assessed as cell growth at 10 uM after 48 hrs by SRB assay relative to untreated control; details: HT-29, 48 h, read-out: Activity; method in brief: as §3
[18] = test system: MCF7; assay: Cytotoxicity against human MCF7 cells assessed as cell growth at 10 uM after 48 hrs by SRB assay relative to untreated control; details: MCF7, 48 h, read-out: Activity; method in brief: as §3
[19] = test system: MDA-MB-231; assay: Cytotoxicity against human MDA-MB-231 cells assessed as cell growth at 10 uM after 48 hrs by SRB assay relative to untreated control; details: MDA-MB-231, 48 h, read-out: Activity; method in brief: as §2
[20] = Cytotoxicity against human OVCAR5 cells assessed as cell growth at 10 uM after 48 hrs by SRB assay relative to untreated control; details: OVCAR-5, 48 h, read-out: Activity; method in brief: as §2
[21] = test system: SW-620; assay: Cytotoxicity against human SW620 cells assessed as cell growth at 10 uM after 48 hrs by SRB assay relative to untreated control; details: SW-620, 48 h, read-out: Activity; method in brief: as §1
[22] = test system: NCI-H522; assay: Cytotoxicity against human NCI-H522 cells assessed as cell growth at 10 uM after 48 hrs by SRB assay relative to untreated control; details: NCI-H522, 48 h, read-out: Activity; method in brief: as §2
[23] = test system: PC-3; assay: Cytotoxicity against human PC3 cells assessed as cell growth at 10 uM after 48 hrs by SRB assay relative to untreated control; details: PC-3, 48 h, read-out: Activity; method in brief: as §2
[24] = test system: K562; assay: Cytotoxicity against human K562 cells assessed as cell growth at 10 uM after 48 hrs by SRB assay relative to untreated control; details: K562, 48 h, read-out: Activity; method in brief: as §3
[25] = test system: 786-0; assay: Cytotoxicity against human […] cells assessed as cell growth at 10 uM after 48 hrs by SRB assay relative to untreated control; details: 786-0, 48 h, read-out: Activity; method in brief: as §3
[26] = test system: ACHN; assay: Cytotoxicity against human ACHN cells assessed as cell growth at 10 uM after 48 hrs by SRB assay relative to untreated control; details: read-out: Activity; method in brief: as §3
[27] = test system: COLO 205; assay: Cytotoxicity against human COLO205 cells assessed as cell growth at 10 uM after 48 hrs by SRB assay relative to untreated control; details: COLO 205, 48 h, read-out: Activity; method in brief: as §3
[28] = test system: NCI-H226; assay: Cytotoxicity against human NCI-H226 cells assessed as cell growth at 10 uM after 48 hrs by SRB assay relative to untreated control; details: NCI-H226, 48 h, read-out: Activity; method in brief: as §2
[29] = test system: NCI-H460; assay: Cytotoxicity against human NCI-H460 cells assessed as cell growth at 10 uM after 48 hrs by SRB assay relative to untreated control; details: NCI-H460, 48 h, read-out: Activity; method in brief: as §2
[30] = Cytotoxicity against human UO31 cells assessed as cell growth at 10 uM after 48 hrs by SRB assay relative to untreated control; details: UO-31, 48 h, read-out: Activity; method in brief: as §1
[31] = test system: OVCAR-8; assay: Cytotoxicity against human OVCAR8 cells assessed as cell growth at 10 uM after 48 hrs by SRB assay relative to untreated control; details: OVCAR-8, 48 h, read-out: Activity; method in brief: as §2

Row | SMILES | growth at 10 µM [1] [%] | growth at 10 µM [2] [%] | growth at 10 µM [3] [%] | growth at 10 µM [4] [%] | growth at 10 µM [5] [%] | growth at 10 µM [6] [%] | growth at 10 µM [7] [%] | growth at 10 µM [8] [%] | growth at 10 µM [9] [%] | growth at 10 µM [10] [%] | growth at 10 µM [11] [%] | growth at 10 µM [12] [%] | growth at 10 µM [13] [%] | growth at 10 µM [14] [%] | growth at 10 µM [15] [%] | growth at 10 µM [16] [%] | growth at 10 µM [17] [%] | growth at 10 µM [18] [%] | growth at 10 µM [19] [%] | growth at 10 µM [20] [%] | also measured
1 | C[C@@H]1NC(c2ccccc2)=Nc2nc3ccccn3c2C1=O | 121 | 104 | 93.2 | 102 | 98.2 | 106 | 106 | 81.8 | 98.9 | 82.8 | 104 | 103 | 104 | 84.2 | 102 | 99.9 | 113 | 67.2 | 89.8 | 114 | growth at 10 µM [21]: 93.5%; growth at 10 µM [22]: 95.4%; growth at 10 µM [23]: 82.5%; growth at 10 µM [24]: 108%; growth at 10 µM [25]: 103%; growth at 10 µM [26]: 97.5%; growth at 10 µM [27]: 109%; growth at 10 µM [28]: 88%; growth at 10 µM [29]: 104%; growth at 10 µM [30]: 82.5%
2 | COc1ccc(C2=Nc3nc4ccccn4c3C(=O)[C@H](C)N2)cc1 | 96.1 | 121 | 85.7 | 98.5 | 84.4 | 99.1 | 80.4 | 93.5 | 102 | 81.9 | 85.2 | 98.3 | 94.3 | 87.6 | 80.3 | 76.5 | 98.5 | 72 | 84.9 | 101 | growth at 10 µM [31]: 97.4%; growth at 10 µM [21]: 106%; growth at 10 µM [22]: 87.4%; growth at 10 µM [23]: 87.3%; growth at 10 µM [24]: 86.8%; growth at 10 µM [25]: 98.5%; growth at 10 µM [26]: 83.8%; growth at 10 µM [27]: 97.5%; growth at 10 µM [28]: 86.9%; growth at 10 µM [29]: 105%; growth at 10 µM [30]: 55.6%
3 | C[C@@H]1NC(c2ccc(N(C)C)cc2)=Nc2nc3ccccn3c2C1=O | 97.6 | 111 | 88.1 | 94.8 | 84.2 | 95.2 | 86.6 | 89.7 | 96.3 | 70 | 94.7 | 101 | 83.7 | 87 | 69.2 | 72.3 | 101 | 66 | 78.9 | 90.5 | growth at 10 µM [31]: 88.2%; growth at 10 µM [21]: 85.3%; growth at 10 µM [22]: 79.4%; growth at 10 µM [24]: 82.2%; growth at 10 µM [25]: 102%; growth at 10 µM [26]: 85.3%; growth at 10 µM [27]: 94.2%; growth at 10 µM [28]: 77.5%; growth at 10 µM [29]: 91.9%; growth at 10 µM [30]: 53.7%
